Results from paper PMC9748978 (RSC Advances, 2022).
Read-outs that look alike come from different tables or passages of the source.

Key:
[1] = compound, TG; cited from earlier work
[2] = type: in vitro ADME; conditions: pig skin; for CUM – cumulative permeation mass / Q – the percentage of the applied dose after 24 h: 24 h; for CUM – cumulative permeation mass / Q – the percentage of the applied dose after 24 h / J SS – steady-state flux / K m – skin partition coefficient / L T – lag time / K P – permeability coefficient: solution in 70% ethanol; for steady-state flux (JSS): from ethanol solution
In short: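 Pig abdominal skin in Franz cells with 8 cm3 PBS (pH 7.4) acceptor at 37.0 ± 0.5 °C, stirred 400 rpm. Donor: 1 cm3 of about 5% solution (about 0.05 g cm−3) in 70% ethanol, stoppered. Acceptor sampled (0.3 cm3, buffer replaced) at 0.5–24 h and assayed by HPLC. Jss is the slope of cumulative mass versus time, and lag time is the x-intercept. Kp, D and Km are calculated from these. Mean ± SD, ANOVA/Tukey.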

[3] = Accumulation in the skin after 24 h penetration; type: in vitro ADME, pig; conditions: after 24 h of penetration from solution, porcine skin
In short: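 Franz diffusion cells with porcine abdominal skin, PBS (pH 7.4) acceptor at 37.0 ± 0.5 °C. After 24 h penetration the skin was removed, rinsed in PBS pH 7.4, dried at room temperature, weighed, cut to the 1 cm2 diffusion area and minced. It was then extracted in methanol for 24 h at 4 °C, homogenized 3 min and centrifuged at 3500 rpm for 5 min. Supernatant was assayed by HPLC, expressed as μg IBU per g skin.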

[4] = Tack; type: physicochemical; conditions: transdermal patch (cross-linked adhesive film containing the active ingredient)
In short: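 Tested with a tensile testing machine per AFERA 4015. The patch has an acrylate copolymer adhesive matrix with the active substance added as an ethyl acetate solution, dosed on the basis of 200 mg per 140 cm2. It was coated at 250 μm on polyester film and cross-linked by UV after 10 min at 110 °C.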

[5] = Solubility in water; type: physicochemical; conditions: 25 °C, 24 h
[6] = type: in vitro ADME, pig; conditions: from transdermal patch
[7] = n-octanol/water partition coefficient, shake flask method; type: physicochemical; conditions: n-octanol–water, 25 °C
In short: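 10 mg of compound was shaken with 5 ml n-octanol-saturated water and 5 ml water-saturated n-octanol, stirred 3 h at 25 °C, and the layers were separated. Aqueous concentration was measured by HPLC. Octanol-layer concentration was taken as total minus aqueous. log P = log C0 − log Cw.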

[8] = Thermogravimetric analysis; type: physicochemical; conditions: compound, TG
In short: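 About 5 mg samples were heated from 25 to 1000 °C on a thermobalance under nitrogen (10 ml min−1) and under air (25 ml min−1). Onset decomposition temperature was read from TG curves and maximum decomposition temperature from DTG curves.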

Compound | T max (maximum decomposition temperature) [1] | T onset (the onset of the thermal degradation) [1] | CUM – cumulative permeation mass [2] | Q – the percentage of the applied dose after 24 h [2] | steady-state flux (JSS) [2] | J SS – steady-state flux [2] | K m – skin partition coefficient [2] | L T – lag time [2] | accumulation in the skin [3] | Tack [4] | K P – permeability coefficient [2] | Solubility in water [5] | Solubility in water (as ibuprofen) [5] | delay time (lag time) [6] | log P [7] | T max (maximum decomposition temperature) [8] | T onset (the onset of the thermal degradation) [8]
CC(C)Cc1ccc(C(C)C(=O)O)cc1 (racemic) [[IBU], (R,S)-Ibuprofen, reference compound] | 218.7 °C | 189.8 °C | 133.35 μg cm^−2 | 9.33% | 25.87 μg IBU per cm^2 h | 25.87 μg cm^−2 | 0.281 | 2.582 min | 725.49 ± 164.6184 μg IBU per g skin | – | – | – | – | – | – | – | –
CC(C)Cc1ccc(C(C)C(=O)[O-])cc1.[Na+] (stereo not drawn) [[IBU][Na], sodium ibuprofenate] | – | – | – | – | – | – | – | – | – | 0.05 N | – | – | – | – | – | – | –
CC(C)Cc1ccc(C(C)C(=O)O)cc1.CCCOC(=O)[C@@H](N)Cc1ccccc1 [[PheOPr][IBU], L-phenylalanine propyl ester ibuprofenate] | 210.4 °C | 157.0 °C | 454.86 μg cm^−2 | 15.80% | 28.01 μg IBU per cm^2 h | 28.01 μg cm^−2 | 0.200 | 1.705 min | 602.86 ± 76.98 μg IBU per g skin | – | 5446.1 ×10⁻⁶ cm/s | 9.481 ± 0.066 g dm^−3 | 4.596 ± 0.161 g IBU per dm^3 | about 1 h | +1.021 | – | –
CC(C)Cc1ccc(C(C)C(=O)O)cc1.CCCOC(=O)[C@@H](N)Cc1c[nH]c2ccccc12 [[TrpOPr][IBU], L-tryptophan propyl ester ibuprofenate] | – | – | 319.22 μg cm^−2 | 12.42% | – | 22.72 μg cm^−2 | 0.208 | 2.179 min | 595.41 ± 76.32 μg IBU per g skin | – | 4418.6 ×10⁻⁶ cm/s | 9.396 ± 0.027 g dm^−3 | 4.577 ± 0.037 g IBU per dm^3 | – | +1.044 | 219.3 °C | –
CC(C)Cc1ccc(C(C)C(=O)O)cc1.CCCOC(=O)[C@@H](N)Cc1ccc(O)cc1 [[TyrOPr][IBU], L-tyrosine propyl ester ibuprofenate] | – | – | 284.27 μg cm^−2 | 9.51% | – | 25.57 μg cm^−2 | 0.229 | 2.133 min | 609.35 ± 106.07 μg IBU per g skin | – | 4971.7 ×10⁻⁶ cm/s | 8.569 ± 0.022 g dm^−3 | 4.188 ± 0.065 g IBU per dm^3 | – | +1.055 | 209.4 °C | 148.1 °C
L-histidine propyl ester bis(ibuprofenate) [[HisOPr][IBU]] | – | – | 335.13 μg cm^−2 | 7.90% | 21.33 μg IBU per cm^2 h | 21.33 μg cm^−2 | 0.192 | 2.141 min | – | – | 4143.9 ×10⁻⁶ cm/s | – | – | – | +0.963 | 212.5 °C | 157.5 °C
